ABCB6 inh 2: human ABCB6 transporter inhibition. Q9NP58. K562-ABCB6 porphyrin accumulation, flow cytometry, 1 h; active compounds read low. fluorescence ratio to DMSO, % at 10 µM. hit rate 0.19% among 360,000;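 active = fluorescence ratio to DMSO below 75%, the collection mean minus 3 SD; inconclusive = too few cells collected in the well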;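 note: signal is porphyrin accumulated inside mitochondria; 100% equals median channel fluorescence of DMSO control wells; lower ratio means ABCB6 inhibition with less porphyrin fluorescence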
NRP1-CendR mod: NRP-1/CendR interaction modulation; AID 602438; FAM-RPARPAR peptide binding to NRP-1, fluorescence polarization; hit rate 0.85% among 360,000; inhibition, % at 25 µM;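 active = inhibition or corrected inhibition above about 18%, plus a signal ratio from 0.5 to 1.5, limit read from the data, passing the limit was not always enough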
Granule exo inh: lytic granule exocytosis inhibition. inhibition, % at 10 µM. TALL-104 LAMP-1 surface exposure, flow cytometry; cells stimulated with thapsigargin and PMA. hit rate 0.66% among 360,000;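 active = inhibition above about 55%, limit read from the data; inconclusive = no clear call, values can overlap the other calls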
ATG4B inhibitor: blocks human ATG4B protease cleavage of LC3 substrate | hit rate 0.51% among 340,000 | ATG4B cleavage of LC3-PLA2, NBD-HPC fluorescence, 1 h | Q9Y4P1 | inhibition, % at 8.33 µM; in the data active = inhibition above about 40%
Myeloid diff MLP: myeloid differentiation induction. ER-HoxA9 myeloid progenitors, lysozyme-GFP differentiation, flow cytometry. calls only at 10 µM. hit rate 1% among 360,000. AID 624256;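 active = normalized GFP-positive differentiation at or above the plate's own cutoff, the solvent-only control mean plus 3 SD; inconclusive = no clear call, values can overlap the other calls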;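 note: cells exposed to compound for four days before flow analysis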
Arrestin-AP2 inh: inhibitors of human beta-arrestin and AP2 interaction; FITC-arrestin peptide / GST-AP2 beads, flow cytometry; AP2 beta2 appendage carries R879A mutation; inhibition, % at 10 µM; hit rate 0.31% among 340,000; AID 504490;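 active = inhibition above a set limit, near 3 SD of compounds lacking own fluorescence, cut at about 54% in these data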;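 note: plate controls were DMSO wells for no effect and 5 µM unlabelled arrestin peptide for full effect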
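System: GST-tagged AP2 beta2-adaptin appendage (R879A) on 4 µm glutathione beads / Reagent: FITC-arrestin peptide, 50 nM / Detection: HyperCyt-sampled flow cytometry, FL1 channel, ex 488/em 535 nm / Timing: 12 min plus 1 h, RT / Buffer or medium: PBS plus Tween 20 (0.05%) and BSA (0.1%)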
* marks the source's active call; other numbers are inactive results; i = inactive; ? = inconclusive; · = no result shown; + = active, no number. Sampled rows, rich in hits. Any-hit rate of the full collection: about 3.3%.

SMILES	ABCB6 inh 2	NRP1-CendR mod	Granule exo inh	ATG4B inhibitor	Myeloid diff MLP	Arrestin-AP2 inh
CSc1ccc(S(=O)(=O)NCc2ccc(Cl)cc2Cl)cc1	99.0	4.7	100.2*	15.3	i	3.8
NS(=O)(=O)c1ccc(CNC(=S)NCc2ccc(F)cc2)cc1	94.0	25.1*	-5.5	-3.4	i	-2.3
Clc1ccccc1OCc1nn[nH]n1	97.0	29.6*	-3.2	-13.8	i	-10.7
CCOC(=O)c1nc2cc3n(c(CC(C)C)c-2c1C)CC(C)=C3C	111.0	-55.4	-3.1	-10.2	+	0.7
COc1ccc2nc(SC)cc(C)c2c1	99.0	6.6	-4.0	-7.4	i	-2.3
Fc1ccc(C(c2nnnn2C2CCCCC2)N2CCCC2)cc1 (stereo unspecified)	101.0	5.8	-1.4	4.7	i	-1.3
COc1ccc(C2=CC(=O)CCC2)cc1	101.0	39.7*	93.6*	-5.1	i	22.3
COCCNC(=O)C1(C)CCCN(Cc2cc(C(F)(F)F)ccc2Cl)C1 (stereo unspecified)	100.0	4.2	49.4	·	i	·
Nn1c(SCC(=O)NCCC2=CCCCC2)nnc1-c1cccnc1	91.0	-20.9	14.9	-3.2	i	-4.9
CCOc1ccc(CCN2C(=S)N([C@@H](Cc3ccccc3)CN3CCC[C@@H]3CN3C(=S)NC[C@@H]3Cc3ccc(O)cc3)C[C@@H]2CC(C)C)cc1	102.0	18.6*	16.3	·	i	·
CCN(C(=O)c1cc2c(C)nc3ccccc3c2o1)c1cc(Cl)ccc1OC	91.0	-2.1	9.5	-26.1	i	-14.2
O=C(OCc1nnc(-c2ccc(Cl)cc2)o1)c1ccc(O)cc1	97.0	29.4*	1.4	-9.6	i	7.8
C[C@@H]1C=C(C(=O)N2CCN(C)CC2)O[C@H](OCc2ccc(CO)cc2)C1	102.0	-3.4	-1.2	-1.7	i	20.4
CC(=O)c1ccc(C(=O)Nc2sc3c(c2C(N)=O)CCN(Cc2ccccc2)C3)cc1	104.0	136.6	10.8	·	+	-6.0
O=C1CN(C(=O)CNC(=O)c2ccc(Cl)cc2Cl)CCN1	101.0	6.0	15.7	4.7	i	0.0
COCCNC(=O)Nc1ccc(F)cc1	89.0	6.8	-0.9	-6.3	i	17.5
CC(C)(C)N(NC(=O)Nc1ccccc1)C(=O)c1ccccc1Cl	103.0	25.4*	0.7	2.4	i	9.2
CN(C)C(CNc1ccc(C(F)(F)F)cc1[N+](=O)[O-])c1ccccc1 (stereo unspecified)	99.0	-15.7	73.7*	-3.4	i	-0.4
Cc1ccc(Cl)cc1N1CCN(C(=O)c2cn(C)c(=O)c3c2c2ccccc2n3C)CC1	102.0	-5.7	14.7	10.7	+	18.3
CC1CN(C(=S)Nc2ccc(F)cc2F)CC(C)O1 (stereo unspecified)	92.0	25.9*	-4.3	-5.1	i	-2.7
NS(=O)(=O)c1cccc(NC(=O)COC(=O)C2(c3cccc(F)c3)CCCC2)c1	99.0	6.7	-1.5	-3.5	i	12.5
C#CCSc1nnc(-c2c[nH]c3ccccc23)n1C	98.0	1.0	-9.4	-0.2	+	5.8
Cc1cccc(OCC(O)Cn2c(NCc3cccnc3)nc3c2c(=O)[nH]c(=O)n3C)c1 (stereo unspecified)	88.0	1.2	2.1	11.3	i	3.3
CCc1ccc(/C=N/NC(=S)NCCc2ccccc2)cc1	98.0	-9.6	-2.9	0.5	i	14.2
Cc1ccccc1-n1nc(C(=O)c2cccs2)cc(-c2nc3ccccc3[nH]2)c1=N	95.0	-7.5	-1.0	-5.8	i	8.4
SMILES	ABCB6 inh 2	NRP1-CendR mod	Granule exo inh	ATG4B inhibitor	Myeloid diff MLP	Arrestin-AP2 inh
CC1CC(NC(=O)c2c(O)nc3sccn3c2=O)CC(C)(C)C1 (stereo unspecified)	97.0	-2.1	-10.4	0.7	+	1.4
Cn1c(N)c(C(=O)COC(=O)Cc2cccc(C(F)(F)F)c2)c(=O)n(C)c1=O	94.0	13.5	-1.8	-4.2	i	-12.7
CC(C)(C)OC(=O)C[C@H]1C/C=C\C[C@H](CC(=O)N(CCO)Cc2ccccc2)C(=O)NCCOC1=O	100.0	29.2*	-3.7	4.4	i	·
COc1cc(/C=C2\SC(=S)N(CCC(=O)Nc3cccc(O)c3)C2=O)cc(OC)c1OC	96.0	-5.5	85.2*	-6.2	i	14.2
CCOC(=O)c1ccc(NC(=O)c2ncn3c2C(=O)N[C@H](C)C3)cc1	96.0	2.2	-5.3	·	+	·
O=C(c1ccc(N2CN(C(=O)c3ccco3)c3nc4ccccc4nc32)cc1)N1CCOCC1	100.0	-9.1	9.1	-9.7	+	17.8
Cc1ccc2c(c1)sc1nncn12	95.0	-6.8	-9.5	·	i	·
COc1ccc(N)cc1-n1c(C)ccc1C	162.0	-8.4	1.8	-3.8	+	15.2
ON=C1c2ccccc2-c2ccccc21	100.0	8.2	-5.0	-10.2	i	2.0
CCOC(=O)c1oc2ccccc2c1NC(=O)c1ccccc1OC	100.0	0.9	2.0	-2.9	i	0.7
Cc1cc(=O)n2nc(N3CCCC(C(=O)N4CCOCC4)C3)sc2n1 (stereo unspecified)	100.0	44.4*	-0.8	-4.0	i	-1.2
COc1cc(CNC(=O)c2cc(-c3cc(F)ccc3OCC3CCCO3)n[nH]2)cc(OC)c1 (stereo unspecified)	90.0	11.0	-2.9	·	i	·
COc1ccc(Oc2cccc(Cl)c2CNC(=O)c2ccccc2C(=O)O)cc1	106.0	18.8	-7.3	-2.5	i	-0.6
CC1(C)CC(=O)C=C(c2ccc(-c3ccc4[nH]ccc4c3)cc2)C1=O	99.0	-3.5	69.5*	·	i	·
CC(C)NC(=O)CN(Cc1ccc(F)cc1)C(=O)CCC(=O)Nc1ccccn1	99.0	2.3	-13.8	0.7	i	-4.0
CCC(Sc1nc(N)c(NC(=O)c2ccc(Br)o2)c(=O)[nH]1)C(=O)O (stereo unspecified)	97.0	12.1	0.3	-2.7	i	0.7
COc1ccc2cc3cc(C(=O)N4CCCCC4C)oc3nc2c1 (stereo unspecified)	108.0	0.1	-20.0	8.4	+	-6.9
CCCN(CC(=O)Nc1cc(Cl)ccc1Cl)C(=O)c1ccccn1	101.0	-8.6	5.5	-1.7	i	31.2
CCCCc1cc(=O)oc2c(C)c(OCC(=O)N3C[C@H]4C[C@@H](C3)c3cccc(=O)n3C4)ccc12	98.0	2.3	-4.2	-9.3	i	5.4
COc1cccc(C2C3(C#N)C(N)=NC(OC)(OC)C23C#N)c1 (stereo unspecified)	99.0	8.5	1.3	-2.3	i	1.2
N#CC(C#N)=C1NC2(CCCCC2)Cc2ccccc21	96.0	-10.6	-3.7	-7.2	i	1.3
C/C(=N/NS(=O)(=O)c1ccc(Br)cc1)c1cccc(NC(=O)C2CC2)c1	101.0	-1.7	1.8	·	i	·
O=C(Nc1cccc(F)c1)Nc1cccc(Cl)c1	100.0	-5.4	1.4	12.4	i	5.4

Screens: PubChem, several laboratories
